Data reported in ChEMBL document CHEMBL1156058, “Discovery of disubstituted phenanthrene imidazoles as potent, selective and orally active mPGES-1 inhibitors” (Bioorg Med Chem Lett, 2009).
The source made the active and inactive calls. The rule behind the calls is not given here.

Experiments:
Blood [1] = assay: Inhibition of PGE2 production in LPS-stimulated human whole blood; type: functional, tissue-based
[2] = Metabolic stability in human liver hepatocytes assessed as compound remaining after 2 hrs; type: ADME, cell-based, Hepatocyte; details: read-out: Stability
Method in brief: (§1)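 Compound incubated with hepatocytes (rat or human) for 2 h at 37 °C; read-out is % parent compound remaining; values are means of at least two experiments.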

[3] = biological target: Prostaglandin E synthase 2 (Homo sapiens, UniProt Q9H7Z7); assay: Inhibition of human PGES2
Chain of Prostaglandin E synthase 2 (Q9H7Z7 whole entry): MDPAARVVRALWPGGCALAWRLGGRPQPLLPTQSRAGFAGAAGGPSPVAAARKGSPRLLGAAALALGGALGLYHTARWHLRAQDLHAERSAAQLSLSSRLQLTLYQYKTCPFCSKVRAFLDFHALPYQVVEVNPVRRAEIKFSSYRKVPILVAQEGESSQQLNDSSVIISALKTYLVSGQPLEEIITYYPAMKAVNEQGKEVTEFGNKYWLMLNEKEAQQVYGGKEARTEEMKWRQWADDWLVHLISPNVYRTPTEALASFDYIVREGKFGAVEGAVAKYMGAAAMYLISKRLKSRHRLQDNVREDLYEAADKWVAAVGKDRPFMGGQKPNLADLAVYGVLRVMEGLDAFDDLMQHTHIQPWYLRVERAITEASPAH

[4] = Oral bioavailability in rat at 20 mg/kg administered as single dose; type: ADME, organism-based; details: in vivo
[5] = Metabolic stability in rat liver hepatocytes assessed as compound remaining after 2 hrs; type: ADME, cell-based, Hepatocyte; details: read-out: Stability; method in brief: as §1
[6] = Half life in rat at 5 mg/kg, iv administered as single dose; type: ADME, organism-based; parameters: dose 5 mg/kg, route intravenous; details: in vivo
Thromboxane-A synthase = biological target: T1, Thromboxane-A synthase (Homo sapiens, UniProt P24557); assay: Inhibition of TX synthase
T1 sequence (P24557 whole entry): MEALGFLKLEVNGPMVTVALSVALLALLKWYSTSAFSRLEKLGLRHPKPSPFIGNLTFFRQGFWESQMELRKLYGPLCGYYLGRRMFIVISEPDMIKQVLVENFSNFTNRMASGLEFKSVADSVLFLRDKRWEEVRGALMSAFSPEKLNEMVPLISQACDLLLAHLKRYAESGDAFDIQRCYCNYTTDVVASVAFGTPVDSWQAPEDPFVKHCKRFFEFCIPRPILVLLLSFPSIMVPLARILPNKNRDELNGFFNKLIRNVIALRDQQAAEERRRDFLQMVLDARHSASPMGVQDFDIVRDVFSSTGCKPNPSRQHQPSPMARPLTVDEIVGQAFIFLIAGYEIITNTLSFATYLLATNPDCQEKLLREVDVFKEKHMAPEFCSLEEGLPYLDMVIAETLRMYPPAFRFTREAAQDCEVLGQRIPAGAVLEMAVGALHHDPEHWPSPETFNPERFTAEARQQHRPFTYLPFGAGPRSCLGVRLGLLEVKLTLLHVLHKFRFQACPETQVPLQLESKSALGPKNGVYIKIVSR

Blood [7] = assay: Inhibition of PGI2 production in LPS-stimulated human whole blood; type: functional, tissue-based
Blood [8] = assay: Inhibition of PGD2 production in LPS-stimulated human whole blood; type: functional, tissue-based
Blood [9] = assay: Inhibition of TXB2 production in LPS-stimulated human whole blood; type: functional, tissue-based
A549 = assay: Inhibition of PGF2alpha production in human A549 cells in presence of 50% fetal bovine serum; type: functional, cell-based
Blood [10] = assay: Inhibition of TXA2 production in human whole blood; type: functional, tissue-based
Cavia porcellus = assay: Analgesic activity against LPS-induced thermal hyperalgesia in po dosed Hartley guinea pig assessed as decrease in paw withdrawal latency administered 1 hr before LPS challenge measured after […]; type: functional
Prostaglandin E synthase [11] = biological target: T2, Prostaglandin E synthase (Homo sapiens, UniProt O14684); assay: Displacement of [3H]PGH2 from human recombinant PGES1 expressed in CHOK1 cells; type: cell-based, CHO-K1
T2 sequence (O14684 whole entry): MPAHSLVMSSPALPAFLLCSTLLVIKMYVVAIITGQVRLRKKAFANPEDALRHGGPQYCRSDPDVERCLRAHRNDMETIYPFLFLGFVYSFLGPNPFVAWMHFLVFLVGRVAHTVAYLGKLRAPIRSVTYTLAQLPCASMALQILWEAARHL

[12] = Tmax in rat at 20 mg/kg; type: ADME, organism-based; parameters: dose 20 mg/kg; details: in vivo
[13] = Inhibition of PGES1 in guinea pig whole blood; type: tissue-based; details: Cavia porcellus
[14] = Half life in monkey; type: ADME, organism-based, Macaca mulatta; details: rhesus monkey, in vivo
Prostaglandin E synthase [15] = biological target: T2, Prostaglandin E synthase; assay: Inhibition of mPGES1 in IL-1-beta-stimulated human A549 cells assessed as blockade of PGH2 to PGE2 conversion in presence of 50% fetal bovine serum; type: cell-based

SMILES | IC50 (Blood [1]) [nM] | half-life [6] [h] | IC50 (Prostaglandin E synthase [11]) [nM] | further results
N#Cc1cccc(C#N)c1-c1nc2c3ccc(Cl)cc3c3cc(C#Cc4cccnc4)ccc3c2[nH]1 | 530 |  |  | 
N#CCCCOc1ccc2c(c1)c1cc(Cl)ccc1c1nc(-c3c(C#N)cccc3C#N)[nH]c21 | 380 |  |  | 
CS(=O)(=O)c1ccc2c(c1)c1cc(Cl)ccc1c1nc(-c3c(C#N)cccc3C#N)[nH]c21 | > 10000 |  |  | 
CC(C)(O)Cc1ccc2c(c1)c1cc(OCCC3CC3)ccc1c1[nH]c(-c3c(C#N)cc(F)cc3C#N)nc21 |  | 2.3 |  | remaining at 2 h [2]: 81%; IC50 [3]: > 30000 nM; bioavailability [4]: 68%; remaining at 2 h [5]: 68%; IC50 (Thromboxane-A synthase): 30000 nM
CC(C)(O)CCc1ccc2c(c1)c1cc(Cl)ccc1c1nc(-c3c(C#N)cccc3C#N)[nH]c21 | 200 | 14 |  | 
CC(C)(O)c1ccc2c(c1)c1cc(Cl)ccc1c1nc(-c3c(C#N)cccc3C#N)[nH]c21 | 1400 |  |  | 
N#Cc1cccc(C#N)c1-c1nc2c3ccc(Cl)cc3c3cc(C#Cc4ccncc4)ccc3c2[nH]1 | 390 |  |  | 
COCC#Cc1ccc2c(c1)c1cc(Cl)ccc1c1nc(-c3c(C#N)cccc3C#N)[nH]c21 | 1100 |  |  | 
CC(C)(O)Cc1ccc2c(c1)c1cc(OCCC3CC3)ccc1c1nc(-c3c(C#N)cc(F)cc3C#N)[nH]c21 | 140 |  |  | Activity (Blood [7]): inactive; Activity (Blood [8]): inactive; IC50 (Blood [9]): > 40000 nM; IC50 (A549): > 40000 nM; Activity (Blood [10]): inactive; ED50 (Cavia porcellus): 14 mg/kg
CC(C)COc1ccc2c(c1)c1cc(CC(C)(C)O)ccc1c1nc(-c3c(C#N)cccc3C#N)[nH]c21 | 290 | 1.3 | 3 | bioavailability [4]: 30%
N#Cc1cccc(C#N)c1-c1nc2c3ccc(Cl)cc3c3cc(OCCn4cccc4)ccc3c2[nH]1 | 380 |  |  | 
CS(=O)(=O)c1ccc(-c2ccc3c(c2)c2cc(Cl)ccc2c2nc(-c4c(C#N)cccc4C#N)[nH]c32)cc1 | 410 |  |  | 
CC(C)(O)Cc1ccc2c(c1)c1cc(OCCC3CC3)ccc1c1nc(-c3c(C#N)cccc3C#N)[nH]c21 | 220 | 1.6 | 0.9 | bioavailability [4]: 76%
N#Cc1cccc(C#N)c1-c1nc2c3ccc(Cl)cc3c3cc(C#CC4(O)CCCC4)ccc3c2[nH]1 | 260 |  |  | 
CC(C)(O)Cc1ccc2c(c1)c1cc(Cl)ccc1c1nc(-c3c(C#N)cccc3C#N)[nH]c21 | 250 | 8.4 | 2 | Tmax [12]: 1 h
CC(C)(O)C#Cc1ccc2c(c1)c1cc(Cl)ccc1c1nc(-c3c(C#N)cccc3C#N)[nH]c21 | 200 | 20 |  | remaining at 2 h [2]: 97%; IC50 [3]: > 30000 nM; Activity (Blood [7]): inactive; Activity (Blood [8]): inactive; IC50 (Blood [9]): > 40000 nM; IC50 (A549): > 40000 nM; ED50 (Cavia porcellus): 30 mg/kg; IC50 [13]: 100 nM; remaining at 2 h [5]: 97%; IC50 (Thromboxane-A synthase): 800 nM
CC(C)(O)Cc1ccc2c(c1)c1cc(OCC3CC3)ccc1c1nc(-c3c(C#N)cccc3C#N)[nH]c21 | 350 | 5.5 | 3 | remaining at 2 h [2]: > 99%; bioavailability [4]: 36%
N#Cc1cccc(C#N)c1-c1nc2c3ccc(Cl)cc3c3ccccc3c2[nH]1 |  | 1.5 |  | remaining at 2 h [2]: 90%; IC50 [3]: > 30000 nM; IC50 (A549): > 40000 nM; half-life [14]: 1.3 h; ED50 (Cavia porcellus): 100 mg/kg; IC50 [13]: 100 nM
CC(C)(O)Cc1ccc2c(c1)c1cc(OCCCC(F)(F)F)ccc1c1nc(-c3c(C#N)cccc3C#N)[nH]c21 | 250 | 3.3 | 1 | remaining at 2 h [2]: 98%; bioavailability [4]: 85%; remaining at 2 h [5]: 92%
CC(=O)c1ccc2c(c1)c1cc(C(C)=O)ccc1c1[nH]c(-c3c(F)cccc3Cl)nc21 |  |  | 122 | IC50 (Prostaglandin E synthase [15]): > 50000 nM
CC(C)(O)C#Cc1ccc2c(c1)c1cc(C#CC3CC3)ccc1c1nc(-c3c(C#N)cccc3C#N)[nH]c21 | 76 | 40 | 1 | 
CC(C)CCOc1ccc2c(c1)c1cc(CC(C)(C)O)ccc1c1[nH]c(-c3c(C#N)cccc3C#N)nc21 | 150 | 4.8 |  | remaining at 2 h [2]: 30%; bioavailability [4]: 46%; remaining at 2 h [5]: 8%
CCc1ccc2c(c1)c1cc(C#CC(C)(C)O)ccc1c1[nH]c(-c3c(C#N)cccc3C#N)nc21 | 370 | 7 | 1 | 
